{
  "source": "ChEMBL document CHEMBL4177578",
  "about": "“Synthesis, pharmacological activities and molecular docking studies of pyrazolyltriazoles as anti-bacterial and anti-inflammatory agents” (Bioorg Med Chem, 2017)",
  "note": "Active and inactive are the calls of the source. The rule behind the calls is not given here.",
  "data": [
    {"system": "not listed separately", "experiment": "Anti-inflammatory activity using bovine serum albumin and egg albumin proteins incubated at 37 degC for 20 mins and then heated to 95 degC for 20 mins by UV-visible Spectrophotometry based protein denaturation method", "type": "functional", "conditions": "not given", "how_it_was_run": "(§1)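 Albumin (bovine serum or egg) at 1% in 50 mM sodium phosphate buffer pH 6.4. Mixture is 0.1 ml test sample (1 mg/ml) plus 0.2 ml albumin, made to 5 ml with buffer. Held 37 °C for 20 min, then 95 °C for 20 min. Cooled to room temperature, turbidity read at 660 nm. % inhibition = (Abs control − Abs sample)/Abs control × 100. Triplicate, averaged.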", "values": [
      {"molecule": "Cc1ccc(-n2cc(CO)c(-c3ccccc3)n2)cc1C", "IC50": "59.79 µg/mL"},
      {"molecule": "Nc1ccc(-c2cn(Cc3cn(-c4ccccc4)nc3-c3ccccc3)nn2)cc1", "IC50": "Not Active"},
      {"molecule": "OCc1cn(Cc2cn(-c3ccccc3)nc2-c2ccc(Cl)cc2Cl)nn1", "IC50": "65.17 µg/mL"},
      {"molecule": "COC(=O)c1nnn(Cc2cn(-c3ccccc3)nc2-c2ccccc2)c1C(=O)OC", "IC50": "Not Active"}
    ]},
    {"system": "Salmonella paratyphi", "experiment": "(§2) Antimicrobial activity against Salmonella paratyphi at 1 mg/ml incubated for 20 to 30 mins followed by incubation for 24 hrs at 37 degC by agar plate method", "type": "functional", "conditions": "Salmonella enterica subsp. enterica serovar Paratyphi A", "how_it_was_run": "(§3)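 Agar well diffusion on nutrient agar. Plates swabbed with 60 µL inoculum, 8 mm wells loaded with 100 µL sample at 1.0 mg/mL, streptomycin standard and control in separate wells. Plates held 20–30 min at 4 °C for diffusion, then 24 h at 37 °C. Zone diameter read in mm; triplicate.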", "values": [
      {"molecule": "Nc1ccc(-c2cn(Cc3cn(-c4ccccc4)nc3-c3ccccc3)nn2)cc1", "diameter of the inhibition zone (DIZ)": "inactive"},
      {"molecule": "COC(=O)c1nnn(Cc2cn(-c3ccccc3)nc2-c2ccccc2)c1C(=O)OC", "diameter of the inhibition zone (DIZ)": "inactive"}
    ]},
    {"system": "Salmonella paratyphi", "experiment": "as §2", "type": "functional, Salmonella enterica subsp. enterica serovar Paratyphi A", "conditions": "Salmonella enterica; read-out: DIZ", "how_it_was_run": "as §3", "units": {"zone of inhibition at 1000 µg/mL": "mm"}, "values": [
      {"molecule": "Cc1ccc(-n2cc(CO)c(-c3ccccc3)n2)cc1C", "zone of inhibition at 1000 µg/mL": 12},
      {"molecule": "OCc1cn(Cc2cn(-c3ccccc3)nc2-c2ccc(Cl)cc2Cl)nn1", "zone of inhibition at 1000 µg/mL": 17}
    ]},
    {"system": "Staphylococcus aureus", "experiment": "Antimicrobial activity against Staphylococcus aureus at 1 mg/ml incubated for 20 to 30 mins followed by incubation for 24 hrs at 37 degC by agar plate method", "type": "functional", "conditions": "not given", "how_it_was_run": "(§4)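 Agar well diffusion on nutrient agar. Plates swabbed with 60 µL inoculum; 8 mm wells loaded with 100 µL of compound at 1.0 mg/mL. Held 20–30 min at 4 °C for diffusion, then 24 h at 37 °C. Inhibition zone diameter read in mm. Triplicate.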", "values": [
      {"molecule": "Nc1ccc(-c2cn(Cc3cn(-c4ccccc4)nc3-c3ccccc3)nn2)cc1", "diameter of the inhibition zone (DIZ)": "inactive"},
      {"molecule": "COC(=O)c1nnn(Cc2cn(-c3ccccc3)nc2-c2ccccc2)c1C(=O)OC", "diameter of the inhibition zone (DIZ)": "inactive"}
    ]},
    {"system": "not listed separately", "experiment": "Anti-inflammatory activity at 100 ug/ml using bovine serum albumin and egg albumin proteins incubated at 37 degC for 20 mins and then heated to 95 degC for 20 mins by UV-visible Spectrophotometry based protein denaturation method", "type": "functional", "conditions": "not given", "how_it_was_run": "as §1", "values": [
      {"molecule": "Cc1ccc(-n2cc(CO)c(-c3ccccc3)n2)cc1C", "inhibition": "83.6%"},
      {"molecule": "Nc1ccc(-c2cn(Cc3cn(-c4ccccc4)nc3-c3ccccc3)nn2)cc1", "inhibition": "inactive"},
      {"molecule": "OCc1cn(Cc2cn(-c3ccccc3)nc2-c2ccc(Cl)cc2Cl)nn1", "inhibition": "76.7%"},
      {"molecule": "COC(=O)c1nnn(Cc2cn(-c3ccccc3)nc2-c2ccccc2)c1C(=O)OC", "inhibition": "inactive"}
    ]},
    {"system": "Salmonella paratyphi", "experiment": "Antimicrobial activity against Salmonella paratyphi incubated for 12 to 16 hrs by tube dilution method", "type": "functional", "conditions": "Salmonella enterica subsp. enterica serovar Paratyphi A", "how_it_was_run": "(§5)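 Broth tube dilution, two-fold serial dilutions from 500 to 1.9 µg/mL plus a drug-free control tube. Each tube inoculated with 1 mL culture at OD 0.2 (~McFarland standard), 37 °C for 12-16 h. Turbidity compared with the control tube. MIC is the lowest concentration giving complete growth inhibition.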", "values": [
      {"molecule": "Nc1ccc(-c2cn(Cc3cn(-c4ccccc4)nc3-c3ccccc3)nn2)cc1", "MIC": "inactive"},
      {"molecule": "COC(=O)c1nnn(Cc2cn(-c3ccccc3)nc2-c2ccccc2)c1C(=O)OC", "MIC": "inactive"}
    ]},
    {"system": "not listed separately", "experiment": "Anti-inflammatory activity at 50 ug/ml using bovine serum albumin and egg albumin proteins incubated at 37 degC for 20 mins and then heated to 95 degC for 20 mins by UV-visible Spectrophotometry based protein denaturation method", "type": "functional", "conditions": "not given", "how_it_was_run": "as §1", "values": [
      {"molecule": "Cc1ccc(-n2cc(CO)c(-c3ccccc3)n2)cc1C", "inhibition": "66.4%"},
      {"molecule": "Nc1ccc(-c2cn(Cc3cn(-c4ccccc4)nc3-c3ccccc3)nn2)cc1", "inhibition": "inactive"},
      {"molecule": "OCc1cn(Cc2cn(-c3ccccc3)nc2-c2ccc(Cl)cc2Cl)nn1", "inhibition": "50.9%"},
      {"molecule": "COC(=O)c1nnn(Cc2cn(-c3ccccc3)nc2-c2ccccc2)c1C(=O)OC", "inhibition": "inactive"}
    ]},
    {"system": "Salmonella typhi", "experiment": "Antimicrobial activity against Salmonella typhi incubated for 12 to 16 hrs followed by plating in nutrient agar by tube dilution method", "type": "functional", "conditions": "Salmonella enterica subsp. enterica serovar Typhi", "how_it_was_run": "(§6)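 After 12-16 h at 37 °C in tube dilution (500 to 1.9 µg/mL; 1 mL inoculum at OD 0.2), the culture from each tube was plated on nutrient agar. MBC is the concentration at which cells are completely killed.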", "values": [
      {"molecule": "Nc1ccc(-c2cn(Cc3cn(-c4ccccc4)nc3-c3ccccc3)nn2)cc1", "MBC": "inactive"},
      {"molecule": "COC(=O)c1nnn(Cc2cn(-c3ccccc3)nc2-c2ccccc2)c1C(=O)OC", "MBC": "inactive"}
    ]},
    {"system": "U-937", "experiment": "Anti-inflammatory activity in human U937 cells assessed as inhibition of LPS-induced TNFalpha production at 10 uM pre-incubated for 1 hr before LPS stimulation for 24 hrs by ELISA method", "type": "functional", "conditions": "not given", "how_it_was_run": "(§7)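 Human U937 cells grown in RPMI1640 with 10% FBS at 37 °C, 5% CO2. Differentiated with PMA 30 ng/ml for 24 h. Test compounds added for 1 h, then LPS 1 µg/ml for 24 h. TNF-α and IL-6 in supernatant measured by ELISA. Three independent experiments.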", "units": {"inhibition at 10 µM": "%"}, "values": [
      {"molecule": "Cc1ccc(-n2cc(CO)c(-c3ccccc3)n2)cc1C", "inhibition at 10 µM": 8.35},
      {"molecule": "OCc1cn(Cc2cn(-c3ccccc3)nc2-c2ccc(Cl)cc2Cl)nn1", "inhibition at 10 µM": 9.9}
    ]},
    {"system": "Salmonella typhi", "experiment": "Antimicrobial activity against Salmonella typhi incubated for 12 to 16 hrs by tube dilution method", "type": "functional", "conditions": "Salmonella enterica subsp. enterica serovar Typhi", "how_it_was_run": "as §5", "values": [
      {"molecule": "Nc1ccc(-c2cn(Cc3cn(-c4ccccc4)nc3-c3ccccc3)nn2)cc1", "MIC": "inactive"},
      {"molecule": "COC(=O)c1nnn(Cc2cn(-c3ccccc3)nc2-c2ccccc2)c1C(=O)OC", "MIC": "inactive"}
    ]},
    {"system": "Micrococcus luteus", "experiment": "Antimicrobial activity against Micrococcus luteus incubated for 12 to 16 hrs followed by plating in nutrient agar by tube dilution method", "type": "functional", "conditions": "not given", "how_it_was_run": "(§8)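 Tube dilution, serial from 500 to 1.9 µg/mL, plus drug-free control tube. Each tube inoculated with 1 mL culture at OD 0.2, incubated 37 °C for 12–16 h. MIC is the lowest concentration with no growth by turbidity. MBC is found by plating each tube on nutrient agar: the lowest concentration at which all cells are killed.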", "values": [
      {"molecule": "Nc1ccc(-c2cn(Cc3cn(-c4ccccc4)nc3-c3ccccc3)nn2)cc1", "MBC": "inactive"},
      {"molecule": "COC(=O)c1nnn(Cc2cn(-c3ccccc3)nc2-c2ccccc2)c1C(=O)OC", "MBC": "inactive"}
    ]},
    {"system": "Salmonella typhi", "experiment": "(§9) Antimicrobial activity against Salmonella typhi at 1 mg/ml incubated for 20 to 30 mins followed by incubation for 24 hrs at 37 degC by agar plate method", "type": "functional", "conditions": "Salmonella enterica subsp. enterica serovar Typhi", "how_it_was_run": "as §3", "values": [
      {"molecule": "Nc1ccc(-c2cn(Cc3cn(-c4ccccc4)nc3-c3ccccc3)nn2)cc1", "diameter of the inhibition zone (DIZ)": "inactive"},
      {"molecule": "COC(=O)c1nnn(Cc2cn(-c3ccccc3)nc2-c2ccccc2)c1C(=O)OC", "diameter of the inhibition zone (DIZ)": "inactive"}
    ]},
    {"system": "Salmonella typhi", "experiment": "as §9", "type": "functional, Salmonella enterica subsp. enterica serovar Typhi", "conditions": "Salmonella enterica; read-out: DIZ", "how_it_was_run": "as §3", "units": {"zone of inhibition at 1000 µg/mL": "mm"}, "values": [
      {"molecule": "Cc1ccc(-n2cc(CO)c(-c3ccccc3)n2)cc1C", "zone of inhibition at 1000 µg/mL": 14.5},
      {"molecule": "OCc1cn(Cc2cn(-c3ccccc3)nc2-c2ccc(Cl)cc2Cl)nn1", "zone of inhibition at 1000 µg/mL": 14}
    ]},
    {"system": "U-937", "experiment": "Anti-inflammatory activity in human U937 cells assessed as inhibition of LPS-induced IL6 production at 10 uM pre-incubated for 1 hr before LPS stimulation for 24 hrs by ELISA method", "type": "functional", "conditions": "not given", "how_it_was_run": "as §7", "units": {"inhibition at 10 µM": "%"}, "values": [
      {"molecule": "Cc1ccc(-n2cc(CO)c(-c3ccccc3)n2)cc1C", "inhibition at 10 µM": 46.4},
      {"molecule": "OCc1cn(Cc2cn(-c3ccccc3)nc2-c2ccc(Cl)cc2Cl)nn1", "inhibition at 10 µM": 39.6}
    ]},
    {"system": "Micrococcus luteus", "experiment": "Antimicrobial activity against Micrococcus luteus at 1 mg/ml incubated for 20 to 30 mins followed by incubation for 24 hrs at 37 degC by agar plate method", "type": "functional", "conditions": "not given", "how_it_was_run": "as §4", "values": [
      {"molecule": "Nc1ccc(-c2cn(Cc3cn(-c4ccccc4)nc3-c3ccccc3)nn2)cc1", "diameter of the inhibition zone (DIZ)": "inactive"},
      {"molecule": "COC(=O)c1nnn(Cc2cn(-c3ccccc3)nc2-c2ccccc2)c1C(=O)OC", "diameter of the inhibition zone (DIZ)": "inactive"}
    ]},
    {"system": "Salmonella paratyphi", "experiment": "Antimicrobial activity against Salmonella paratyphi incubated for 12 to 16 hrs followed by plating in nutrient agar by tube dilution method", "type": "functional", "conditions": "Salmonella enterica subsp. enterica serovar Paratyphi A", "how_it_was_run": "as §6", "values": [
      {"molecule": "Nc1ccc(-c2cn(Cc3cn(-c4ccccc4)nc3-c3ccccc3)nn2)cc1", "MBC": "inactive"},
      {"molecule": "COC(=O)c1nnn(Cc2cn(-c3ccccc3)nc2-c2ccccc2)c1C(=O)OC", "MBC": "inactive"}
    ]},
    {"system": "Micrococcus luteus", "experiment": "Antimicrobial activity against Micrococcus luteus incubated for 12 to 16 hrs by tube dilution method", "type": "functional", "conditions": "not given", "how_it_was_run": "as §8", "values": [
      {"molecule": "Nc1ccc(-c2cn(Cc3cn(-c4ccccc4)nc3-c3ccccc3)nn2)cc1", "MIC": "inactive"},
      {"molecule": "COC(=O)c1nnn(Cc2cn(-c3ccccc3)nc2-c2ccccc2)c1C(=O)OC", "MIC": "inactive"}
    ]}
  ]
}
